Assay results taken from ChEMBL document CHEMBL1138269, “Antimicrobial lexitropsins containing amide, amidine, and alkene linking groups” (J Med Chem, 2007).
In brackets after ≈: the same amount, converted by molar mass.

Legend:
Format in all cases: functional
Staphylococcus aureus [1] = test: Antibacterial activity against methicillin-resistant Staphylococcus aureus clinical isolate 1
In short: (§1)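 Broth microdilution MIC against clinical S. aureus isolates (incl. MRSA), run per NCCLS guidelines in 96-well plates. Test sample dissolved in sterile water to a 200 µg mL-1 working concentration, then doubling dilutions in Mueller-Hinton broth. Incubated at 37 °C, growth read visually plus resazurin indicator. MIC reported in µg/mL.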

Enterococcus faecalis = test: Antibacterial activity against Streptococcus faecalis NCTC 775; conditions: Enterococcus faecalis, NCTC 775; read-out: MIC
In short: (§2)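 Broth microdilution in Mueller-Hinton broth. Samples were dissolved in sterile water to 200 µg mL-1 as the working solution and doubling dilutions were made across rows. Plates were incubated at 37 °C and inspected visually, with resazurin added as growth indicator. MIC reported in µg mL-1.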

[2] = test system: Mycolicibacterium fortuitum; test: Antibacterial activity against Mycobacterium fortuitum NCTC 10394; in short: as §2
Staphylococcus aureus [3] = test: Antibacterial activity against methicillin-sensitive Staphylococcus aureus NCTC 6571; conditions: Staphylococcus aureus, NCTC 6571; read-out: MIC; in short: as §2
Candida albicans = test: Antifungal activity against Candida albicans NCPF 3179; conditions: Candida albicans; read-out: MIC
In short: (§3)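 Antifungal microdilution in Sabouraud broth. Test sample at 200 µg mL-1 working solution in sterile water was serially doubled down successive rows. Incubation was at 25 °C, followed by visual growth check and addition of resazurin indicator. Read-out is MIC in µg mL-1.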

Staphylococcus aureus [4] = test: Antibacterial activity against methicillin-resistant Staphylococcus aureus clinical isolate 2; in short: as §1
Staphylococcus aureus [5] = test: Antibacterial activity against methicillin-resistant Staphylococcus aureus clinical isolate 3; in short: as §1
Staphylococcus aureus [6] = test: Antibacterial activity against methicillin-resistant Staphylococcus aureus clinical isolate 5; in short: as §1
Staphylococcus aureus [7] = test: Antibacterial activity against methicillin-resistant Staphylococcus aureus clinical isolate 4; in short: as §1
Aspergillus niger = test: Antifungal activity against Aspergillus niger IMI 149007; in short: as §3

Row | Structure (SMILES) | MIC (Staphylococcus aureus [1]) | MIC (Enterococcus faecalis) | MIC [2] | MIC (Staphylococcus aureus [3]) | MIC (Candida albicans) | MIC (Staphylococcus aureus [4]) | MIC (Staphylococcus aureus [5]) | MIC (Staphylococcus aureus [6]) | MIC (Staphylococcus aureus [7]) | MIC (Aspergillus niger)
1 | Cn1cc(NC(=O)c2cc(NC(=O)c3cc(/C=C/c4ccc5ccccc5n4)cn3C)cn2C)cc1C(=O)NCCN1CCOCC1 | 4 µg/mL (≈ 6.3 µM) | 13 µg/mL (≈ 20.5 µM) | > 50 µg/mL | 13 µg/mL (≈ 20.5 µM) | > 50 µg/mL | 64 µg/mL (≈ 101 µM) | 64 µg/mL (≈ 101 µM) | 16 µg/mL (≈ 25.2 µM) | 32 µg/mL (≈ 50.4 µM) | > 50 µg/mL
2 | CC(C)CCn1cc(NC(=O)c2cc(NC(=O)c3ccc4c(c3)OCO4)cn2C)cc1C(=O)Nc1cc(C(=O)NCCCN(C)C)n(C)c1 | 8 µg/mL (≈ 11.9 µM) | > 50 µg/mL | > 50 µg/mL | 50 µg/mL (≈ 74.3 µM) | > 50 µg/mL | 16 µg/mL (≈ 23.8 µM) | 16 µg/mL (≈ 23.8 µM) | 16 µg/mL (≈ 23.8 µM) | 16 µg/mL (≈ 23.8 µM) | > 50 µg/mL
3 | CN(C)CCCNC(=O)c1cc(NC(=O)c2cc(NC(=O)c3cc(/C=C/c4ccc([N+](=O)[O-])cc4)cn3C)cn2C)cn1C | > 64 µg/mL | 50 µg/mL (≈ 83.2 µM) | > 50 µg/mL | 50 µg/mL (≈ 83.2 µM) | > 50 µg/mL | > 64 µg/mL | > 64 µg/mL | > 64 µg/mL | > 64 µg/mL | > 50 µg/mL
4 | CC(=N)Nc1cc(C(=O)Nc2cc(C(=O)Nc3cc(C(=O)NCCCN4CCOCC4)n(C)c3)n(C)c2)n(C)c1 | > 64 µg/mL | > 50 µg/mL | > 50 µg/mL | > 50 µg/mL | > 50 µg/mL | > 64 µg/mL | > 64 µg/mL | > 64 µg/mL | > 64 µg/mL | > 50 µg/mL
5 | Cn1cc(NC(=O)c2cc(NC(=O)c3csc(/C=C/c4ccc5ccccc5n4)n3)cn2C)cc1C(=O)NCCN1CCOCC1 | 8 µg/mL (≈ 12.5 µM) | 25 µg/mL (≈ 39.1 µM) | > 50 µg/mL | 3 µg/mL (≈ 4.7 µM) | > 50 µg/mL | 8 µg/mL (≈ 12.5 µM) | 8 µg/mL (≈ 12.5 µM) | 8 µg/mL (≈ 12.5 µM) | 8 µg/mL (≈ 12.5 µM) | > 50 µg/mL
6 | COc1cccc(/C=C/c2ccc(C(=O)Nc3cc(C(=O)Nc4cc(C(=O)NCCCN(C)C)n(C)c4)n(C)c3)cc2)c1 | 6.25 µg/mL (≈ 10.7 µM) | > 50 µg/mL | > 50 µg/mL | 6 µg/mL (≈ 10.3 µM) | > 50 µg/mL | 6.25 µg/mL (≈ 10.7 µM) | 6.25 µg/mL (≈ 10.7 µM) | 6.25 µg/mL (≈ 10.7 µM) | 6.25 µg/mL (≈ 10.7 µM) | 50 µg/mL (≈ 85.8 µM)
7 | COc1cccc(/C=C/c2ccc(C(=O)Nc3cc(C(=O)Nc4cc(C(=O)NCCN5CCOCC5)n(C)c4)n(C)c3)cc2)c1 | 2 µg/mL (≈ 3.27 µM) | 50 µg/mL (≈ 81.9 µM) | > 50 µg/mL | 6 µg/mL (≈ 9.82 µM) | > 50 µg/mL | 4 µg/mL (≈ 6.55 µM) | 4 µg/mL (≈ 6.55 µM) | 4 µg/mL (≈ 6.55 µM) | 4 µg/mL (≈ 6.55 µM) | > 50 µg/mL
8 | CN(C)CCCNC(=O)c1cc(NC(=O)c2cc(NC(=O)c3ccc(/C=C/c4cnc5ccccc5c4)cc3)cn2C)cn1C | 25 µg/mL (≈ 41.4 µM) | 13 µg/mL (≈ 21.5 µM) | > 50 µg/mL | 32 µg/mL (≈ 53 µM) | > 50 µg/mL | 25 µg/mL (≈ 41.4 µM) | 25 µg/mL (≈ 41.4 µM) | 25 µg/mL (≈ 41.4 µM) | 25 µg/mL (≈ 41.4 µM) | > 50 µg/mL
9 | CN(C)CCCNC(=O)c1cc(NC(=O)c2cc(NC(=O)c3cc(NC(=N)c4ccc5ccccc5n4)cn3C)cn2C)cn1C | > 64 µg/mL | 50 µg/mL (≈ 80.3 µM) | > 50 µg/mL | > 50 µg/mL | 50 µg/mL (≈ 80.3 µM) | > 64 µg/mL | > 64 µg/mL | > 64 µg/mL | > 64 µg/mL | 50 µg/mL (≈ 80.3 µM)
10 | COc1ccc(/C=C/c2ccc3cc(C(=O)Nc4cc(C(=O)Nc5cc(C(=O)NCCN6CCOCC6)n(C)c5)n(C)c4)ccc3n2)cc1 | 4 µg/mL (≈ 6.04 µM) | 25 µg/mL (≈ 37.8 µM) | > 50 µg/mL | > 50 µg/mL | > 50 µg/mL | > 64 µg/mL | > 64 µg/mL | > 64 µg/mL | > 64 µg/mL | 50 µg/mL (≈ 75.6 µM)
11 | CSc1ccc(/C=C/c2ccc(C(=O)Nc3cc(C(=O)Nc4cc(C(=O)NCCN5CCOCC5)n(C)c4)n(C)c3)cn2)cc1 | 0.5 µg/mL (≈ 0.796 µM) | > 50 µg/mL | > 50 µg/mL | 6 µg/mL (≈ 9.56 µM) | > 50 µg/mL | 4 µg/mL (≈ 6.37 µM) | 2 µg/mL (≈ 3.19 µM) | 0.5 µg/mL (≈ 0.796 µM) | 1 µg/mL (≈ 1.59 µM) | > 50 µg/mL
12 | CC(C)CCc1sc(NC(=O)c2cc(NC(=O)c3cc4ccccc4cn3)cn2C)nc1C(=O)NCCCN(C)C | > 64 µg/mL | 50 µg/mL (≈ 86.8 µM) | > 50 µg/mL | 50 µg/mL (≈ 86.8 µM) | > 50 µg/mL | > 64 µg/mL | > 64 µg/mL | > 64 µg/mL | > 64 µg/mL | > 50 µg/mL
13 | Cn1cccc1/C=C/c1ccc(C(=O)Nc2cc(C(=O)Nc3cc(C(=O)NCCN4CCOCC4)n(C)c3)n(C)c2)cc1 | 4 µg/mL (≈ 6.85 µM) | 13 µg/mL (≈ 22.3 µM) | > 50 µg/mL | 3 µg/mL (≈ 5.14 µM) | > 50 µg/mL | 16 µg/mL (≈ 27.4 µM) | 16 µg/mL (≈ 27.4 µM) | 16 µg/mL (≈ 27.4 µM) | 16 µg/mL (≈ 27.4 µM) | > 50 µg/mL
14 | Cn1cc(NC(=O)c2cc(NC(=O)c3ccc(/C=C/c4ccncc4)cc3)cn2C)cc1C(=O)NCCN1CCOCC1 | 0.5 µg/mL (≈ 0.86 µM) | 25 µg/mL (≈ 43 µM) | > 50 µg/mL | 2 µg/mL (≈ 3.44 µM) | 50 µg/mL (≈ 86 µM) | 2 µg/mL (≈ 3.44 µM) | 1 µg/mL (≈ 1.72 µM) | 0.5 µg/mL (≈ 0.86 µM) | 1 µg/mL (≈ 1.72 µM) | > 50 µg/mL
15 | Cn1cc(NC(=O)c2cc(NC(=O)c3cc(NC(=O)c4cccc(Cl)c4)cn3C)cn2C)cc1C(=O)NCCc1ccccn1 | > 64 µg/mL | > 50 µg/mL | > 50 µg/mL | > 50 µg/mL | > 50 µg/mL | > 64 µg/mL | > 64 µg/mL | > 64 µg/mL | > 64 µg/mL | > 50 µg/mL
16 | CC(C)CCc1sc(NC(=O)c2cc3ccccc3cn2)nc1C(=O)Nc1cc(C(=O)NCCCN(C)C)n(C)c1 | 32 µg/mL (≈ 55.6 µM) | > 50 µg/mL | > 50 µg/mL | > 50 µg/mL | > 50 µg/mL | 32 µg/mL (≈ 55.6 µM) | 32 µg/mL (≈ 55.6 µM) | 32 µg/mL (≈ 55.6 µM) | 32 µg/mL (≈ 55.6 µM) | > 50 µg/mL
17 | CC(C)c1sc(NC(=O)c2cc(NC(=O)c3cc(NC=O)cn3C)cn2C)nc1C(=O)NCCN1CCOCC1 | 32 µg/mL (≈ 56.1 µM) | 25 µg/mL (≈ 43.8 µM) | > 50 µg/mL | 13 µg/mL (≈ 22.8 µM) | > 50 µg/mL | > 64 µg/mL | 64 µg/mL (≈ 112 µM) | 64 µg/mL (≈ 112 µM) | 64 µg/mL (≈ 112 µM) | > 50 µg/mL
18 | Cn1cc(NC(=O)c2cc(NC(=O)c3cc(/C=C/c4cnc5ccccc5c4)cn3C)cn2C)cc1C(=O)NCCN1CCOCC1 | 4 µg/mL (≈ 6.3 µM) | > 50 µg/mL | > 50 µg/mL | > 50 µg/mL | > 50 µg/mL | > 64 µg/mL | > 64 µg/mL | 16 µg/mL (≈ 25.2 µM) | > 64 µg/mL | > 50 µg/mL
19 | CSc1ccc(/C=C/c2ccc3cc(C(=O)Nc4cc(C(=O)Nc5cc(C(=O)NCCN6CCOCC6)n(C)c5)n(C)c4)ccc3n2)cc1 | 4 µg/mL (≈ 5.9 µM) | > 50 µg/mL | > 50 µg/mL | > 50 µg/mL | > 50 µg/mL | > 64 µg/mL | > 64 µg/mL | > 64 µg/mL | > 64 µg/mL | > 50 µg/mL
